Test results taken from ChEMBL document CHEMBL1137696, “Preparation and in vitro evaluation of benzylsulfanyl benzoxazole derivatives as potential antituberculosis agents” (2009).
Values after ≈ are worked out from the molar mass of the structure shown.

How the values were obtained:
Type in all cases: functional
Mycobacterium avium [1] = assay: Antimycobacterial activity against Mycobacterium avium CNCTC My 330/88 after 14 days by micromethod; conditions: CNCTC My 330/88, 336 h
Summary of the method: (§1)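 MIC by micromethod in Šula semisynthetic medium. Compounds added as DMSO solutions at 1000, 500, 250, 125, 62, 32, 16, 8, 4 and 2 µmol/L. Incubated at 37 °C and read at 14 and 21 days. MIC taken as the lowest concentration that inhibited mycobacterial growth, expressed in µmol/L. INH run as standard. Strains from CNCTC.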

Mycobacterium kansasii [2] = assay: Antimycobacterial activity against Mycobacterium kansasii CNCTC My 235/80 after 21 days by micromethod; conditions: CNCTC My 235/80, 504 h
Summary of the method: (§2)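 Micromethod MIC in Šula semisynthetic medium, with compounds added as DMSO solutions at 1000, 500, 250, 125, 62, 32, 16, 8, 4 and 2 µmol/L. Cultures were incubated at 37 °C, and M. kansasii was read at 7, 14 and 21 days. MIC is the lowest concentration at which mycobacterial growth was inhibited. INH served as standard. Strain 6509/96 was a clinical isolate.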

[3] = system: Mycobacterium tuberculosis; assay: Antimycobacterial activity against Mycobacterium tuberculosis CNCTC My 331/88 after 14 days by micromethod; conditions: CNCTC My 331/88, 336 h; summary of the method: as §1
[4] = system: Mycobacterium tuberculosis; assay: Antimycobacterial activity against Mycobacterium tuberculosis CNCTC My 331/88 after 21 days by micromethod; conditions: CNCTC My 331/88, 504 h; summary of the method: as §1
Mycobacterium kansasii [5] = assay: Antimycobacterial activity against Mycobacterium kansasii 6509/96 after 7 days by micromethod; conditions: 6509/96, 168 h; summary of the method: as §2
Mycobacterium kansasii [6] = assay: Antimycobacterial activity against Mycobacterium kansasii 6509/96 after 21 days by micromethod; conditions: 6509/96, 504 h; summary of the method: as §2
Mycobacterium kansasii [7] = assay: Antimycobacterial activity against Mycobacterium kansasii CNCTC My 235/80 after 7 days by micromethod; conditions: CNCTC My 235/80, 168 h; summary of the method: as §2
Mycobacterium kansasii [8] = assay: Antimycobacterial activity against Mycobacterium kansasii CNCTC My 235/80 after 14 days by micromethod; conditions: CNCTC My 235/80, 336 h; summary of the method: as §2
Mycobacterium avium [9] = assay: Antimycobacterial activity against Mycobacterium avium CNCTC My 330/88 after 21 days by micromethod; conditions: CNCTC My 330/88, 504 h; summary of the method: as §1
Mycobacterium kansasii [10] = assay: Antimycobacterial activity against Mycobacterium kansasii 6509/96 after 14 days by micromethod; conditions: 6509/96, 336 h; summary of the method: as §2

Row | Structure (SMILES) | MIC (Mycobacterium avium [1]) | MIC (Mycobacterium kansasii [2]) | MIC [3] | MIC [4] | MIC (Mycobacterium kansasii [5]) | MIC (Mycobacterium kansasii [6]) | MIC (Mycobacterium kansasii [7]) | MIC (Mycobacterium kansasii [8]) | MIC (Mycobacterium avium [9]) | MIC (Mycobacterium kansasii [10])
1 | O=[N+]([O-])c1ccc(CSc2nc3ccccc3o2)cc1 | > 32 µM | > 62 µM | > 62 µM | > 125 µM | 32 µM (≈ 9.16 µg/mL) | > 32 µM | 32 µM (≈ 9.16 µg/mL) | 32 µM (≈ 9.16 µg/mL) | > 62 µM | 32 µM (≈ 9.16 µg/mL)
2 | COc1ccc(CSc2nc3ccccc3o2)cc1 | 32 µM (≈ 8.68 µg/mL) | 62 µM (≈ 16.8 µg/mL) | 62 µM (≈ 16.8 µg/mL) | 125 µM (≈ 33.9 µg/mL) | 32 µM (≈ 8.68 µg/mL) | 62 µM (≈ 16.8 µg/mL) | 32 µM (≈ 8.68 µg/mL) | 32 µM (≈ 8.68 µg/mL) | 62 µM (≈ 16.8 µg/mL) | 32 µM (≈ 8.68 µg/mL)
3 | Sc1nc2ccccc2o1 | 250 µM (≈ 37.8 µg/mL) | 1000 µM (≈ 151 µg/mL) | 500 µM (≈ 75.6 µg/mL) | 500 µM (≈ 75.6 µg/mL) | 250 µM (≈ 37.8 µg/mL) | 1000 µM (≈ 151 µg/mL) | 500 µM (≈ 75.6 µg/mL) | 1000 µM (≈ 151 µg/mL) | 500 µM (≈ 75.6 µg/mL) | 500 µM (≈ 75.6 µg/mL)
4 | Fc1cccc(Cl)c1CSc1nc2ccccc2o1 | 62 µM (≈ 18.2 µg/mL) | 62 µM (≈ 18.2 µg/mL) | 62 µM (≈ 18.2 µg/mL) | 125 µM (≈ 36.7 µg/mL) | 32 µM (≈ 9.4 µg/mL) | 62 µM (≈ 18.2 µg/mL) | 32 µM (≈ 9.4 µg/mL) | 32 µM (≈ 9.4 µg/mL) | 62 µM (≈ 18.2 µg/mL) | 32 µM (≈ 9.4 µg/mL)
5 | Clc1ccc(CSc2nc3ccccc3o2)cc1Cl | 62 µM (≈ 19.2 µg/mL) | 125 µM (≈ 38.8 µg/mL) | > 125 µM | > 250 µM | 62 µM (≈ 19.2 µg/mL) | 125 µM (≈ 38.8 µg/mL) | 32 µM (≈ 9.93 µg/mL) | 62 µM (≈ 19.2 µg/mL) | 62 µM (≈ 19.2 µg/mL) | 62 µM (≈ 19.2 µg/mL)
6 | Cc1cccc(CSc2nc3ccccc3o2)c1 | 62 µM (≈ 15.8 µg/mL) | 500 µM (≈ 128 µg/mL) | 250 µM (≈ 63.8 µg/mL) | 500 µM (≈ 128 µg/mL) | 125 µM (≈ 31.9 µg/mL) | 250 µM (≈ 63.8 µg/mL) | 125 µM (≈ 31.9 µg/mL) | 125 µM (≈ 31.9 µg/mL) | 125 µM (≈ 31.9 µg/mL) | 125 µM (≈ 31.9 µg/mL)
7 | Fc1ccccc1CSc1nc2ccccc2o1 | 62 µM (≈ 16.1 µg/mL) | 62 µM (≈ 16.1 µg/mL) | 125 µM (≈ 32.4 µg/mL) | 250 µM (≈ 64.8 µg/mL) | 32 µM (≈ 8.3 µg/mL) | 62 µM (≈ 16.1 µg/mL) | 32 µM (≈ 8.3 µg/mL) | 32 µM (≈ 8.3 µg/mL) | 62 µM (≈ 16.1 µg/mL) | 32 µM (≈ 8.3 µg/mL)
8 | NNC(=O)c1ccncc1 [ISONIAZID] | > 250 µM | > 250 µM | 0.5 µM (≈ 0.0686 µg/mL) | 1 µM (≈ 0.137 µg/mL) | 2 µM (≈ 0.274 µg/mL) | 4 µM (≈ 0.549 µg/mL) | > 250 µM | > 250 µM | > 250 µM | 2 µM (≈ 0.274 µg/mL)
9 | Fc1ccc(CSc2nc3ccccc3o2)cc1F | 62 µM (≈ 17.2 µg/mL) | 125 µM (≈ 34.7 µg/mL) | 125 µM (≈ 34.7 µg/mL) | 125 µM (≈ 34.7 µg/mL) | 32 µM (≈ 8.87 µg/mL) | 125 µM (≈ 34.7 µg/mL) | 62 µM (≈ 17.2 µg/mL) | 125 µM (≈ 34.7 µg/mL) | 125 µM (≈ 34.7 µg/mL) | 62 µM (≈ 17.2 µg/mL)
10 | N#Cc1cccc(CSc2nc3ccccc3o2)c1 | 62 µM (≈ 16.5 µg/mL) | 125 µM (≈ 33.3 µg/mL) | 125 µM (≈ 33.3 µg/mL) | 125 µM (≈ 33.3 µg/mL) | 32 µM (≈ 8.52 µg/mL) | 62 µM (≈ 16.5 µg/mL) | 32 µM (≈ 8.52 µg/mL) | 62 µM (≈ 16.5 µg/mL) | 62 µM (≈ 16.5 µg/mL) | 62 µM (≈ 16.5 µg/mL)
11 | O=[N+]([O-])c1cccc(CSc2nc3ccccc3o2)c1 | > 32 µM | > 32 µM | > 62 µM | 125 µM (≈ 35.8 µg/mL) | 32 µM (≈ 9.16 µg/mL) | > 32 µM | 32 µM (≈ 9.16 µg/mL) | > 32 µM | > 62 µM | 32 µM (≈ 9.16 µg/mL)
12 | FC(F)(F)c1ccc(CSc2nc3ccccc3o2)cc1 | 62 µM (≈ 19.2 µg/mL) | 125 µM (≈ 38.7 µg/mL) | 125 µM (≈ 38.7 µg/mL) | 125 µM (≈ 38.7 µg/mL) | 16 µM (≈ 4.95 µg/mL) | 62 µM (≈ 19.2 µg/mL) | 32 µM (≈ 9.9 µg/mL) | 62 µM (≈ 19.2 µg/mL) | 62 µM (≈ 19.2 µg/mL) | 32 µM (≈ 9.9 µg/mL)
13 | Clc1ccccc1CSc1nc2ccccc2o1 | 125 µM (≈ 34.5 µg/mL) | 62 µM (≈ 17.1 µg/mL) | > 250 µM | > 250 µM | 62 µM (≈ 17.1 µg/mL) | 125 µM (≈ 34.5 µg/mL) | 32 µM (≈ 8.82 µg/mL) | 32 µM (≈ 8.82 µg/mL) | 125 µM (≈ 34.5 µg/mL) | 62 µM (≈ 17.1 µg/mL)
14 | N#Cc1ccc(CSc2nc3ccccc3o2)cc1 | 62 µM (≈ 16.5 µg/mL) | > 32 µM | > 62 µM | > 62 µM | 16 µM (≈ 4.26 µg/mL) | > 32 µM | 32 µM (≈ 8.52 µg/mL) | 32 µM (≈ 8.52 µg/mL) | 62 µM (≈ 16.5 µg/mL) | 32 µM (≈ 8.52 µg/mL)
